Assay results as given in ChEMBL document CHEMBL5058577, “EUbOPEN Chemogenomics Library 2 (Multiplex)” (2022).

System: Fibroblast
Assay: Multiplex assay against human fibroblast
Type: toxicity, cell-based
Summary of the method: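 Cells were classed with CellPathfinder machine-learning gating, first as Hoechst high-intensity objects or normal cells, then (normal cells) as healthy, pyknosed or fragmented nuclei, and finally (pyknosed cells) as mitotic or apoptotic. Staining of live cells at seeding used Hoechst33342, BioTracker Green Microtubule Cytoskeleton Dye, MitoTracker Red and Annexin V Alexa Fluor 680, with imaging on a CQ1 microscope at 37°C and 5% CO2 after compound addition. Tubulin, mitochondrial-mass and membrane-permeability phenotypes are per cents of healthy-nucleus cells.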

[1] = 12 h, 1 µM, compound concentration 1 uM, replicate 1
[2] = 12 h, 1 µM, compound concentration 1 uM, replicate 2
[3] = 12 h, 10 µM, compound concentration 10 uM, replicate 1
[4] = 12 h, 10 µM, compound concentration 10 uM, replicate 2
[5] = 24 h, 1 µM, compound concentration 1 uM, replicate 1
[6] = 24 h, 1 µM, compound concentration 1 uM, replicate 2
[7] = 24 h, 10 µM, compound concentration 10 uM, replicate 1
[8] = 24 h, 10 µM, compound concentration 10 uM, replicate 2
[9] = 48 h, 1 µM, compound concentration 1 uM, replicate 1
[10] = 48 h, 1 µM, compound concentration 1 uM, replicate 2
[11] = 48 h, 10 µM, compound concentration 10 uM, replicate 1
[12] = 48 h, 10 µM, compound concentration 10 uM, replicate 2

O=C(NCC(=O)N1CC[C@H](N[C@H]2CC[C@@](O)(c3ccc(-c4ncccn4)cn3)CC2)C1)c1cccc(C(F)(F)F)c1 [PF-4136309]
Population Apoptotic (%) [1]: 53% | Population Fragmented Nuclei (%) [1]: 13% | Population Healthy Nuclei (%) [1]: 63% | Population Hoechst High Intensity Objects (%) [1]: 2% | Population Membrane Permeable-Phenotype (%) [1]: 1% | Population Mitochondria Different-Phenotype (%) [1]: 4% | Population Mitotic Cells (%) [1]: 46% | Population Normal (%) [1]: 97% | Population Pyknosed Nuclei (%) [1]: 23% | Population Tubulin-Different-Phenotype (%) [1]: 28% | Total Cell Count [1]: 142 | Population Apoptotic (%) [2]: 22% | Population Fragmented Nuclei (%) [2]: 25% | Population Healthy Nuclei (%) [2]: 52% | Population Hoechst High Intensity Objects (%) [2]: 5% | Population Membrane Permeable-Phenotype (%) [2]: 13% | Population Mitochondria Different-Phenotype (%) [2]: 7% | Population Mitotic Cells (%) [2]: 77% | Population Normal (%) [2]: 94% | Population Pyknosed Nuclei (%) [2]: 21% | Population Tubulin-Different-Phenotype (%) [2]: 60% | Total Cell Count [2]: 152 | Population Apoptotic (%) [3]: 60% | Population Fragmented Nuclei (%) [3]: 18% | Population Healthy Nuclei (%) [3]: 69% | Population Hoechst High Intensity Objects (%) [3]: 2% | Population Membrane Permeable-Phenotype (%) [3]: 0% | Population Mitochondria Different-Phenotype (%) [3]: 11% | Population Mitotic Cells (%) [3]: 40% | Population Normal (%) [3]: 97% | Population Pyknosed Nuclei (%) [3]: 12% | Population Tubulin-Different-Phenotype (%) [3]: 46% | Total Cell Count [3]: 210 | Population Apoptotic (%) [4]: 25% | Population Fragmented Nuclei (%) [4]: 24% | Population Healthy Nuclei (%) [4]: 52% | Population Hoechst High Intensity Objects (%) [4]: 5% | Population Membrane Permeable-Phenotype (%) [4]: 4% | Population Mitochondria Different-Phenotype (%) [4]: 6% | Population Mitotic Cells (%) [4]: 75% | Population Normal (%) [4]: 94% | Population Pyknosed Nuclei (%) [4]: 23% | Population Tubulin-Different-Phenotype (%) [4]: 44% | Total Cell Count [4]: 128 | Population Apoptotic (%) [5]: 61% | Population Fragmented Nuclei (%) [5]: 14% | Population Healthy Nuclei (%) [5]: 60% | Population Hoechst High Intensity Objects (%) [5]: 2% | Population Membrane Permeable-Phenotype (%) [5]: 1% | Population Mitochondria Different-Phenotype (%) [5]: 4% | Population Mitotic Cells (%) [5]: 38% | Population Normal (%) [5]: 97% | Population Pyknosed Nuclei (%) [5]: 25% | Population Tubulin-Different-Phenotype (%) [5]: 32% | Total Cell Count [5]: 139 | Population Apoptotic (%) [6]: 45% | Population Fragmented Nuclei (%) [6]: 33% | Population Healthy Nuclei (%) [6]: 52% | Population Hoechst High Intensity Objects (%) [6]: 4% | Population Membrane Permeable-Phenotype (%) [6]: 16% | Population Mitochondria Different-Phenotype (%) [6]: 1% | Population Mitotic Cells (%) [6]: 55% | Population Normal (%) [6]: 95% | Population Pyknosed Nuclei (%) [6]: 14% | Population Tubulin-Different-Phenotype (%) [6]: 52% | Total Cell Count [6]: 148 | Population Apoptotic (%) [7]: 36% | Population Fragmented Nuclei (%) [7]: 15% | Population Healthy Nuclei (%) [7]: 72% | Population Hoechst High Intensity Objects (%) [7]: 3% | Population Membrane Permeable-Phenotype (%) [7]: 0% | Population Mitochondria Different-Phenotype (%) [7]: 10% | Population Mitotic Cells (%) [7]: 63% | Population Normal (%) [7]: 96% | Population Pyknosed Nuclei (%) [7]: 11% | Population Tubulin-Different-Phenotype (%) [7]: 34% | Total Cell Count [7]: 203 | Population Apoptotic (%) [8]: 30% | Population Fragmented Nuclei (%) [8]: 29% | Population Healthy Nuclei (%) [8]: 48% | Population Hoechst High Intensity Objects (%) [8]: 2% | Population Membrane Permeable-Phenotype (%) [8]: 6% | Population Mitochondria Different-Phenotype (%) [8]: 4% | Population Mitotic Cells (%) [8]: 70% | Population Normal (%) [8]: 97% | Population Pyknosed Nuclei (%) [8]: 22% | Population Tubulin-Different-Phenotype (%) [8]: 52% | Total Cell Count [8]: 139 | Population Apoptotic (%) [9]: 58% | Population Fragmented Nuclei (%) [9]: 26% | Population Healthy Nuclei (%) [9]: 49% | Population Hoechst High Intensity Objects (%) [9]: 2% | Population Membrane Permeable-Phenotype (%) [9]: 2% | Population Mitochondria Different-Phenotype (%) [9]: 2% | Population Mitotic Cells (%) [9]: 41% | Population Normal (%) [9]: 97% | Population Pyknosed Nuclei (%) [9]: 24% | Population Tubulin-Different-Phenotype (%) [9]: 27% | Total Cell Count [9]: 149 | Population Apoptotic (%) [10]: 50% | Population Fragmented Nuclei (%) [10]: 36% | Population Hoechst High Intensity Objects (%) [10]: 4% | Population Membrane Permeable-Phenotype (%) [10]: 7% | Population Mitochondria Different-Phenotype (%) [10]: 4% | Population Mitotic Cells (%) [10]: 50% | Population Normal (%) [10]: 95% | Population Pyknosed Nuclei (%) [10]: 13% | Population Tubulin-Different-Phenotype (%) [10]: 46% | Total Cell Count [10]: 137 | Population Apoptotic (%) [11]: 47% | Population Fragmented Nuclei (%) [11]: 18% | Population Healthy Nuclei (%) [11]: 72% | Population Hoechst High Intensity Objects (%) [11]: 6% | Population Membrane Permeable-Phenotype (%) [11]: 0% | Population Mitochondria Different-Phenotype (%) [11]: 15% | Population Mitotic Cells (%) [11]: 52% | Population Normal (%) [11]: 93% | Population Pyknosed Nuclei (%) [11]: 9% | Population Tubulin-Different-Phenotype (%) [11]: 47% | Total Cell Count [11]: 195 | Population Apoptotic (%) [12]: 63% | Population Fragmented Nuclei (%) [12]: 31% | Population Healthy Nuclei (%) [12]: 52% | Population Membrane Permeable-Phenotype (%) [12]: 6% | Population Mitochondria Different-Phenotype (%) [12]: 6% | Population Mitotic Cells (%) [12]: 36% | Population Pyknosed Nuclei (%) [12]: 15% | Population Tubulin-Different-Phenotype (%) [12]: 54% | Total Cell Count [12]: 129
